Source: PubChem BioAssay (several laboratories)
FID counter: displaces DNA intercalator in HCV helicase counter-screen. DNA fluorescent intercalator displacement, fluorescence. AID 1845. inhibition, % at 7.9 µM. 0.17% of 290,000 active; in the data active means inhibition above about 37%;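 further: 0% = vehicle and 100% = reference compound; higher means more ethidium bromide displaced from hairpin DNA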
VIM-2 inh: blocks Pseudomonas aeruginosa VIM-2 metallo-beta-lactamase; inhibition, % at 5.6 µM; purified VIM-2, nitrocefin hydrolysis, epi-absorbance fluorescence; 0.89% of 290,000 active;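 active means inhibition above the mean of all tested compounds plus 3 SD, cutoff set per screening run, cut at about 7.5% in these data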;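 further: red hydrolysis product quenches plate fluorescence so inhibitors raise well fluorescence; 0% = enzyme with DMSO and 100% = DMSO without enzyme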
IMP-1 inh: inhibitors of Pseudomonas aeruginosa IMP-1 metallo-beta-lactamase | purified IMP-1, nitrocefin hydrolysis, epi-absorbance fluorescence | 0.45% of 290,000 active | inhibition, % at 5.6 µM | AID 1556;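 active means inhibition above the mean plus 3 SD of all compounds in the same screening run, cut at about 4.5% in these data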;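 further: 0% = IMP-1 with DMSO and 100% = DMSO wells lacking enzyme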
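System: purified IMP-1; amount: IMP-1 0.2 nM before substrate addition; compound: single dose, 5.6 µM; times: 25 °C, 15 min preincubation, 25 min reaction; signal: Epi-absorbance via hydrolysed-nitrocefin quenching of white-plate fluorescence, 480/530 nm, EDTA stop; benchmarks: DMSO with and without IMP-1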
UBC9 SUMO inh: SUMOylation inhibition; P63279; HTRF SUMOylation assay, SAE1/SAE2 + UBC9, in vitro; inhibition, % at 35 µM; 0.36% of 290,000 active; in the data active means inhibition above about 50%, passing the limit was not always enough
Target sequence (P63279 whole entry, looked up): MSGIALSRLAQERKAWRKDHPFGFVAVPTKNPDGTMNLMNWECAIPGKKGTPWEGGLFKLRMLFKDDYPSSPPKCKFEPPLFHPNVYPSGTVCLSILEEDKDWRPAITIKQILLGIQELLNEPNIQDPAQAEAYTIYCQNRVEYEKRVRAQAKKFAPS
Mot1-301 SUMO: inhibitors of SUMOylation pathway: yeast Mot1-301 growth rescue; S. cerevisiae Mot1-301 growth rescue, ATP luminescence, 38.5C; percent above DMSO median, 100 means doubled; growth rescue, % at 18.8 µM; 1% of 320,000 active;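 active means every valid replicate shows activation above 250% relative to neutral control wells; inactive means the rest, any valid replicate at or below 250%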;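 further: OY570 slx delta 5 strain wells were the positive control but not used for scaling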
NALP1 yeast inh: blocks the NALP1 inflammasome reconstituted in yeast; AID 2071; S. cerevisiae NALP1/ASC/caspase-1 growth, X-gal OD620, 72 h; inhibition, % at 10 µM; 0.61% of 280,000 active; in the data active means inhibition mostly above about 24%, no sharp cut-off; inactive means mostly below about 32%
* = called active by the depositor. This is a sample that favours compounds with a hit; in the whole collection about 2.9% have one here.

Results for COc1ccc(NC(=S)NCCc2c[nH]c3ccccc23)c(OC)c1 ?
FID counter: -5; VIM-2 inh: -3; IMP-1 inh: -4; UBC9 SUMO inh: -16; Mot1-301 SUMO: -1; NALP1 yeast inh: 12

How did Cc1ccc(OCCCCNC2CCCCC2)c(C)c1 do in these assays?
FID counter: 23; VIM-2 inh: -2; IMP-1 inh: -2; UBC9 SUMO inh: 15; Mot1-301 SUMO: 29; NALP1 yeast inh: 44*

How did COc1ccc(OC(C)C(=O)N2CCN(c3ccccn3)CC2)cc1 (stereo not drawn) do in these assays?
FID counter: -11; VIM-2 inh: -1; IMP-1 inh: -1; UBC9 SUMO inh: 18; Mot1-301 SUMO: 2; NALP1 yeast inh: 8

What do the screens show for `Cc1ccc(-n2c(Cl)c(Cl)nc(Cl)c2=O)cc1`?
FID counter: 2; VIM-2 inh: -1; IMP-1 inh: 0; UBC9 SUMO inh: 26; Mot1-301 SUMO: 27; NALP1 yeast inh: 124*

Results for O=C1N=c2ccccc2=C1c1sc(Nc2ccc(O)cc2)nc1O ?
FID counter: 7; VIM-2 inh: -4; IMP-1 inh: 5.1*; UBC9 SUMO inh: 77; NALP1 yeast inh: 13

What do the screens show for `O=C(Cn1nnc(-c2ccccc2F)n1)Nc1ccc(S(=O)(=O)NC2CCCC2)cc1`?
FID counter: 2; VIM-2 inh: 1; IMP-1 inh: 5.0*; UBC9 SUMO inh: 10; Mot1-301 SUMO: 2; NALP1 yeast inh: -23

What do the screens show for `CN1CCN(C(=O)c2ccc(-c3ccccc3)cc2)CC1`?
FID counter: -3; VIM-2 inh: 1; IMP-1 inh: 0; UBC9 SUMO inh: 6; Mot1-301 SUMO: 7; NALP1 yeast inh: 18

Results for COc1ccc(S(=O)(=O)N2CCCCC2)cc1NC(=O)CCCNC(=O)c1ccc(Cl)cc1 ?
Mot1-301 SUMO: -18

Results for Cn1c(=O)c2c(SCC(=O)N3CCCCC3)nc(-c3ccccc3F)nc2n(C)c1=O ?
FID counter: -6; VIM-2 inh: 6; IMP-1 inh: -1; UBC9 SUMO inh: 6; Mot1-301 SUMO: -2; NALP1 yeast inh: 8

Results for O=P(Cc1nnco1)(c1ccccc1)c1ccccc1 ?
FID counter: -2; VIM-2 inh: -4; IMP-1 inh: -4; UBC9 SUMO inh: -3; Mot1-301 SUMO: 340*; NALP1 yeast inh: -2

What do the screens show for `CC(=O)c1cccc(N2C(=NC(=O)C3CC3)SC3CS(=O)(=O)CC32)c1` (stereo not drawn)?
FID counter: -7; VIM-2 inh: 0; IMP-1 inh: 0; UBC9 SUMO inh: 8; Mot1-301 SUMO: -1; NALP1 yeast inh: 8

What do the screens show for `CCOc1cc(/C=C2\CCCc3c2nc2ccccc2c3C(=O)O)ccc1OC`?
FID counter: -15; VIM-2 inh: 3; IMP-1 inh: 6.9*; UBC9 SUMO inh: 21; Mot1-301 SUMO: -4; NALP1 yeast inh: 7

How did O=C(NCCC1=CCCCC1)c1ccc2c(c1)N(Cc1ccccc1)C(=O)CS2 do in these assays?
FID counter: -21; VIM-2 inh: -3; IMP-1 inh: -4; UBC9 SUMO inh: -15; Mot1-301 SUMO: -7; NALP1 yeast inh: 38*

What do the screens show for `C#CCOCCOCCOCCNc1nc(N2CCN(C(=O)[C@H](CCCCN)n3cc([C@@H](N)C(C)CC)nn3)CC2)nc(N2CCN(C(=O)[C@H](CCCCN)n3cc([C@@H](N)CO)nn3)CC2)n1` (stereo partly drawn)?
FID counter: 66*; VIM-2 inh: 1; IMP-1 inh: -1; UBC9 SUMO inh: 19; Mot1-301 SUMO: -9; NALP1 yeast inh: 9

How did Clc1ccsc1-c1ccc2ccccc2n1 do in these assays?
FID counter: 3; VIM-2 inh: -5; IMP-1 inh: -3; UBC9 SUMO inh: -2; Mot1-301 SUMO: 27; NALP1 yeast inh: 44*

How did Cc1ccc(OCC(=O)Nc2ccc(NC(=O)c3ccccc3)cc2)cc1C do in these assays?
FID counter: -22; VIM-2 inh: 0; IMP-1 inh: 0; UBC9 SUMO inh: 20; Mot1-301 SUMO: -17; NALP1 yeast inh: 9

Results for c1ccc2c(c1)CC(CN1CCNCC1)O2 (stereo not drawn) ?
FID counter: -3; VIM-2 inh: -1; IMP-1 inh: -2; UBC9 SUMO inh: 7; Mot1-301 SUMO: 244; NALP1 yeast inh: 10

What do the screens show for `CCOc1ccc2ncc(S(=O)(=O)c3ccc(C)cc3)c(N3CCC4(CC3)OCCO4)c2c1`?
FID counter: -27; VIM-2 inh: -2; IMP-1 inh: -4; UBC9 SUMO inh: 1; Mot1-301 SUMO: -13; NALP1 yeast inh: 36

Results for Fc1ccc2[nH]c3c(N4CCc5ccccc5C4)ncnc3c2c1 ?
FID counter: 1; VIM-2 inh: 0; IMP-1 inh: 0; UBC9 SUMO inh: 18; Mot1-301 SUMO: 122; NALP1 yeast inh: 6

How did Cc1nc(N2CCN(Cc3nc4ccccc4[nH]3)CC2)c2oc3ccccc3c2n1 do in these assays?
FID counter: -17; VIM-2 inh: 12*; IMP-1 inh: -6; UBC9 SUMO inh: 8; Mot1-301 SUMO: 130; NALP1 yeast inh: -2

What do the screens show for `COC(=O)c1cccc(NC(=O)CSc2nnc(C)o2)c1`?
FID counter: -4; VIM-2 inh: -4; IMP-1 inh: 7.5*; UBC9 SUMO inh: 5; Mot1-301 SUMO: 74; NALP1 yeast inh: 9

What do the screens show for `COc1ccccc1OCCN1CSC(=S)N(C)C1`?
FID counter: -19; VIM-2 inh: -5; IMP-1 inh: 0; UBC9 SUMO inh: 12; Mot1-301 SUMO: active; NALP1 yeast inh: 108*

How did CC(=O)n1cc([C@@H]2C=C(C(=O)O)O[C@H](OCc3ccc(CO)cc3)C2)c2ccccc21 do in these assays?
FID counter: -37; VIM-2 inh: 8.8*; IMP-1 inh: -1; UBC9 SUMO inh: 17; Mot1-301 SUMO: -6; NALP1 yeast inh: 1

What do the screens show for `CCOC(=O)C1CCN(C(=O)c2c(-c3ccccc3)noc2C)CC1`?
FID counter: -10; VIM-2 inh: -3; IMP-1 inh: -2; UBC9 SUMO inh: 16; Mot1-301 SUMO: 765*; NALP1 yeast inh: 7

What do the screens show for `Cc1cc(C)n(CC(O)Cn2c3ccc(Cl)cc3c3cc(Cl)ccc32)c(=O)n1` (stereo not drawn)?
FID counter: -17; VIM-2 inh: -1; IMP-1 inh: -3; UBC9 SUMO inh: -12; Mot1-301 SUMO: 12; NALP1 yeast inh: 19

Results for CCc1cc(=O)oc2cc(C)cc(OC(=O)c3ccco3)c12 ?
FID counter: -13; VIM-2 inh: 11*; IMP-1 inh: -3; UBC9 SUMO inh: 9; Mot1-301 SUMO: 0; NALP1 yeast inh: 9

What do the screens show for `CCn1c(COc2ccccc2C)nnc1SCC(=O)Nc1ccc2c(c1)OCCO2`?
FID counter: -12; VIM-2 inh: -4; IMP-1 inh: -5; UBC9 SUMO inh: -2; NALP1 yeast inh: 17

What do the screens show for `O=C(N[C@@H](Cc1ccccc1)C(=O)NC1CCCCCC1)c1ccco1`?
FID counter: -10; VIM-2 inh: 0; IMP-1 inh: -3; UBC9 SUMO inh: 6; Mot1-301 SUMO: -16; NALP1 yeast inh: 41*

How did COc1ccc([N+](=O)[O-])cc1NC(=O)CSCc1cc(C)cc(C)c1 do in these assays?
FID counter: 8; VIM-2 inh: -5; IMP-1 inh: -4; UBC9 SUMO inh: -17; NALP1 yeast inh: 34
